Activity calls are given as the source filed them. No cut-off for these calls is given here.
How the values were obtained:
[1] = target: T1, Serine/threonine-protein kinase B-raf (Homo sapiens, UniProt P15056, V600E); test: Inhibition of N-terminal His tagged B-Raf V600E mutant (unknown origin) expressed in baculovirus infected insect cells co-expressing CDC37 assessed as decrease in biotinylated-MEK protein phosphorylation by AlphaScreen assay
[2] = target: T1, Serine/threonine-protein kinase B-raf; test: Inhibition of B-Raf V600E mutant in human SK-MEL-28 cells assessed as decrease in ERK phosphorylation incubated for 1 hr by immunoassay; assay type: cell-based
[3] = Intrinsic clearance in monkey liver microsome; assay type: ADME, Macaca mulatta; details: rhesus monkey, microsomes
Rhesus monkey = test: Dose-normalized AUC in po dosed monkey; assay type: ADME, organism-based, Macaca mulatta; details: in vivo
[4] = Oral bioavailability in rat; assay type: ADME, organism-based; details: in vivo
[5] = Oral bioavailability in monkey; assay type: ADME, organism-based, Macaca mulatta; details: rhesus monkey, in vivo
Liver microsomes = test: Intrinsic clearance in rat liver microsome; assay type: ADME
[6] = Blood clearance in iv dosed rat; assay type: ADME, organism-based
SK-MEL-28 = test: Inhibition of B-Raf V600E mutant-driven SK-MEL-28 cell proliferation after 72 hrs by CellTiter-Glo luminescent assay; assay type: functional, cell-based; details: Homo sapiens, SK-MEL-28, 72 h
[7] = Blood clearance in iv dosed dog; assay type: ADME, organism-based, Canis lupus familiaris
[8] = Oral bioavailability in dog; assay type: ADME, organism-based, Canis lupus familiaris; details: in vivo
[9] = Blood clearance in iv dosed monkey; assay type: ADME, organism-based, Macaca mulatta; details: rhesus monkey
Rattus norvegicus = test: Dose-normalized AUC in po dosed rat; assay type: ADME, organism-based; details: in vivo
[10] = Intrinsic clearance in dog liver microsome at 10 uM after 30 mins by LC/MS analysis; assay type: ADME, Canis lupus familiaris; details: microsomes, 0.5 h
Canis familiaris = test: Dose-normalized AUC in po dosed dog; assay type: ADME, organism-based, Canis lupus familiaris; details: in vivo
Mus musculus [11] = test: In vivo inhibition of B-Raf V600E mutant-mediated ERK1/2 phosphorylation in tumor of CD1 nu/nu mouse bearing B-Raf V600E mutant harboring human A375P-F11 cells at =< 30 mg/kg, po administered as a single dose measured after 24 hrs by duplex ELISA; assay type: functional, organism-based; set-up: dose 30 mg/kg
Summary of the method: (§1)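 A375P-F11 xenografts in nude mice, oral gavage dosing in 0.5% HPMC/0.2% Tween-80 water pH 8.0. Tumors homogenized in Tris pH 7.5 lysis buffer with EDTA, EGTA, Triton X-100, SDS, phosphatase inhibitors, kept on ice; spun 14,000 rpm 15 min 4°C, flash frozen. Total and phospho-ERK1/2 measured by duplex electrochemiluminescent ELISA.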

TGF-beta receptor type-1 = target: T2, TGF-beta receptor type-1 (Homo sapiens, UniProt P36897); test: Inhibition of Alk5 in TGF-beta-stimulated human HepG2 cells assessed as decrease in Smad2 phosphorylation treated for 45 mins prior to TGF-beta stimulation measured after 60 mins by odyssey blot scanner analysis; assay type: cell-based
T2 sequence (P36897 whole entry): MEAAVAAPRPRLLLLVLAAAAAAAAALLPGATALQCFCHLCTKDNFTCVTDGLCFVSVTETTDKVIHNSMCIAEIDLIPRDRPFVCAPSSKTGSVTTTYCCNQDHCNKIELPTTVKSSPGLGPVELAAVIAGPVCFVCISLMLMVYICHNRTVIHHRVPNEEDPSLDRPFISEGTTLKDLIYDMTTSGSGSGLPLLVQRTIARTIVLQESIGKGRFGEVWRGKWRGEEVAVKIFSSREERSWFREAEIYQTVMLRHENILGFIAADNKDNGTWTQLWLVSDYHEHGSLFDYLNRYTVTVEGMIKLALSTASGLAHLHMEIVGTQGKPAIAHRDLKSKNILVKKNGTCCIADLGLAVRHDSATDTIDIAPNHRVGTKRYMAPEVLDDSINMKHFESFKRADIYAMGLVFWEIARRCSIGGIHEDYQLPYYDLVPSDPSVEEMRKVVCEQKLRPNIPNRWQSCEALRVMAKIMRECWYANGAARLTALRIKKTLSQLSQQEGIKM
Summary of the method: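 HepG2 cells seeded at 500,000 cells/well, adhered overnight at 37°C/5% CO2 in BME+10% serum; compound added in serum-free medium for 45 min, then stimulated with 1 ng/ml TGF-β for 60 min.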

A375P-F11 = test: Antitumor activity against B-Raf V600E mutant harboring human A375P-F11 cells xenografted in po dosed CD1 nu/nu mouse assessed as tumor growth inhibition administered qd for 14 days by Vernier caliper; assay type: functional, organism-based
Summary of the method: (§2)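 A375P-F11 (single-cell clone of A375P selected by limiting dilution) grown as xenografts in nude mice; daily oral gavage started at ~150-200 mm3 tumors, vehicle 0.5% HPMC + 0.2% Tween-80 in water pH 8.0, 0.2 mL/20 g. Calipers twice weekly; volume = length x width² x 0.5; mean volume, n=7-8 mice/group. Complete regression = >93% volume decrease for ≥1 week.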

HFF = test: Inhibition of proliferation of human HFF cells harboring wild type B-Raf; assay type: cell-based
Mus musculus [12] = test: Toxicity in CD1 nu/nu mouse bearing B-Raf V600E mutant harboring human A375P-F11 cells assessed as changes in body weight at 0.1 to 100 mg/kg, po qd for 14 days; assay type: organism-based; set-up: dose 0.1-100 mg/kg, route oral; details: in vivo, 336 h
COLO 205 = test: Inhibition of human COLO205 cell proliferation; assay type: functional, cell-based
[13] = Antitumor activity against B-Raf V600E mutant harboring human A375P-F11 cells xenografted in CD1 nu/nu mouse assessed as tumor growth inhibition at 100 mg/kg, po qd for 14 days by Vernier caliper; assay type: functional; details: A375P-F11, 336 h, read-out: GI; summary of the method: as §2
Mus musculus [14] = test: In vivo inhibition of B-Raf V600E mutant-mediated ERK1/2 phosphorylation in tumor of CD1 nu/nu mouse bearing B-Raf V600E mutant harboring human A375P-F11 cells at => 3 mg/kg, po administered as single dose measured after 2 to 6 hrs by duplex ELISA; assay type: functional; summary of the method: as §1
Mus musculus [15] = test: In vivo inhibition of B-Raf V600E mutant-mediated ERK1/2 phosphorylation in tumor of po dosed CD1 nu/nu mouse bearing B-Raf V600E mutant harboring human A375P-F11 cells administered as single dose by duplex ELISA; assay type: functional, organism-based; summary of the method: as §1

T1 sequence (P15056 2-766 V600E limits assumed): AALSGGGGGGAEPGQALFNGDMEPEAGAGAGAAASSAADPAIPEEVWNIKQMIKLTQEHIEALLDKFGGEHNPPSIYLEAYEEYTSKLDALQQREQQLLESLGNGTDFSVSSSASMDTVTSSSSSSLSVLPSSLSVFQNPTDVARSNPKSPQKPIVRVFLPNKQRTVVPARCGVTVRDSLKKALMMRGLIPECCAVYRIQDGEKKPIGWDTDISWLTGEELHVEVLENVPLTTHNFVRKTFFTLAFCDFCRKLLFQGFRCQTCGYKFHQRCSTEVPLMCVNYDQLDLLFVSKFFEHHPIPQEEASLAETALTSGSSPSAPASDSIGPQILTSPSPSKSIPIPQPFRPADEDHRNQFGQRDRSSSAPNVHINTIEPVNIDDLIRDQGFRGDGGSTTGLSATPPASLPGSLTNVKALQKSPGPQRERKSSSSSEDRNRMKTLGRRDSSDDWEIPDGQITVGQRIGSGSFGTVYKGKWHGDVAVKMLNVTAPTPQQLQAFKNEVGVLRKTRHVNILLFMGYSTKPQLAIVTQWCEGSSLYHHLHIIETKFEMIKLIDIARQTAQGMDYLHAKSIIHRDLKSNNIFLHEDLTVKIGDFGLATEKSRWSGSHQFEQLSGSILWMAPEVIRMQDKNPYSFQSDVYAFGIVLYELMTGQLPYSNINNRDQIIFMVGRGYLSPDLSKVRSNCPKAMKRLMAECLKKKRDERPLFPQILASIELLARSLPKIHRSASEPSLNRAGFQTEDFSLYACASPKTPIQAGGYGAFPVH

Row | SMILES | IC50 [1] [nM] | IC50 [2] [nM] | AUC/dose (Rattus norvegicus) [ng·h/mL/mg/kg] | AUC/dose (Canis familiaris) [ng·h/mL/mg/kg] | other results
1 | CC(C)c1nc(-c2cccc(NS(=O)(=O)c3cccc(F)c3)c2)c(-c2ccnc(NCCCN(C)C)n2)s1 | 28 | 73 | – | – | –
2 | CC(C)c1nc(-c2cccc(NS(=O)(=O)c3c(F)cccc3F)c2F)c(-c2ccnc(Nc3ccc(N4CCOCC4)nc3)n2)s1 | 3.8 | 23 | 1748 | 42 | CLH [3]: 8 mL/min/g; AUC/dose (Rhesus monkey): 23 ng·h/mL/mg/kg; bioavailability [4]: 85%; bioavailability [5]: 5%; CLH (Liver microsomes): 9 mL/min/g; clearance [6]: 9 mL/min/kg; IC50 (SK-MEL-28): 48 nM; clearance [7]: 38 mL/min/kg; bioavailability [8]: 10%; clearance [9]: 39 mL/min/kg; CLH [10]: 53 mL/min/g
3 | CC(C)c1nc(-c2cccc(NS(=O)(=O)c3c(F)cccc3F)c2F)c(-c2ccnc(NCCS(C)(=O)=O)n2)s1 | 0.3 | 7 | 125 | 68 | –
4 | CC(C)c1nc(-c2ccc(F)c(NS(=O)(=O)c3c(F)cccc3F)c2)c(-c2ccnc(NCCS(C)(=O)=O)n2)s1 | 13 | 51 | 1024 | 43 | –
5 | CC(C)c1nc(-c2cccc(NS(=O)(=O)c3cccc(F)c3)c2)c(-c2ccnc(NC3CC3)n2)s1 | 32 | 28 | 16 | – | –
6 | CC(C)c1nc(-c2cccc(NS(=O)(=O)c3cccc(F)c3)c2)c(-c2ccnc(NCC(N)=O)n2)s1 | 11 | 26 | 6 | – | –
7 | CC(C)c1nc(-c2cccc(NS(=O)(=O)c3c(F)cccc3F)c2)c(-c2ccnc(N)n2)s1 | 40 | 78 | 23 | – | –
8 | CC(C)(C)c1nc(-c2cccc(NS(=O)(=O)c3cc(F)ccc3F)c2)c(-c2ccnc(N)n2)s1 | 8 | 7 | 27 | – | –
9 | CC(C)(C)c1nc(-c2ccc(F)c(NS(=O)(=O)c3c(F)cccc3F)c2)c(-c2ccnc(NCCS(C)(=O)=O)n2)s1 | 13 | 11 | 1373 | – | –
10 | CC(C)(C)c1nc(-c2cccc(NS(=O)(=O)c3c(F)cccc3F)c2F)c(-c2ccnc(N)n2)s1 [DABRAFENIB] | – | – | 729 | 3754 | inhibition (Mus musculus [11]): inactive; IC50 (TGF-beta receptor type-1): 3700 nM; growth inhibition (GI) (A375P-F11): Dose-dependent effect; IC50 (HFF): 3000 nM; clearance [6]: 18 mL/min/kg; IC50 (SK-MEL-28): 3 nM; clearance [7]: 4 mL/min/kg; Activity (Mus musculus [12]): Non-toxic; IC50 (COLO 205): 7 nM; inhibition in vivo at 100 mg/kg [13]: 50%; inhibition in vivo at 3 mg/kg (Mus musculus [14]): > 50%; inhibition (Mus musculus [15]): Dose-dependent effect
11 | CC(C)c1nc(-c2cccc(NS(=O)(=O)c3c(F)cccc3F)c2)c(-c2ccnc(NCCS(C)(=O)=O)n2)s1 | 1 | 4 | 34 | – | –
12 | CC(C)c1nc(-c2ccc(F)c(NS(=O)(=O)c3cccc(F)c3)c2)c(-c2ccnc(N)n2)s1 | 536 | 2560 | – | – | –
